A short description of data set [1]: Compound was evaluated for the ability to inhibitH+/K+ -ATPase formation in rabbit gastric glands. It is filed as functional, tissue-based, Oryctolagus cuniculus, Stomach. The gist of the method: (§1)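 Isolated rabbit gastric glands (collagenase-digested corpus mucosa, 37 °C ~1 h, rinsed, in respiratory medium pH 7.4). 10 mg wet weight glands incubated in RM with 0.05 μCi [14C]aminopyrine, stimulated with 10^-4 M histamine, 37 °C, 1 h shaking. Acid formation read as aminopyrine uptake. Inhibitors diluted in methanol, final 1%. IC50 = 50% inhibition.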

The nature of data set [2]: Compound was evaluated for the ability to inhibit purified H+/K+ -ATPase at pH 7.4, by using gastric membrane vesicles prepared from hog stomach. Type of data set: functional, tissue-based, Sus scrofa. The gist of the method:
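Lyophilized, K+-permeable hog gastric membrane vesicles (10 μg) preincubated with inhibitor 30 min at 37 °C in 2 mM Pipes-Tris pH 7.4 with 10 mM KCl. Reaction started with 2 mM ATP/2 mM MgCl2. Read-out is inorganic phosphate release. K+-stimulated activity = total minus basal Mg2+ activity. Inhibitors added from methanol, final 1%. IC50 = 50% inhibition.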

Data set [3] is described as follows: Inhibitory activity against histamine-stimulated gastric acid secretion in adult mengrel dogs, with surgically prepared Heidenhain pouches after intravenous administration. It is filed as functional. The conditions noted are these: Canis lupus familiaris, Stomach. The gist of the method:
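Adult mongrel dogs with surgically prepared Heidenhain pouches, acid secretion stimulated by histamine. Intravenous dosing, 0.1-5 mg/kg. Acid output reduction measured against the non-drug control in the same animal. ED50 from linear regression, with 95% confidence limits.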

Data set [4] in a line: Inhibitory activity against histamine-stimulated gastric acid secretion in adult mengrel dogs, with surgically prepared Heidenhain pouches after peroral administration. Type of data set: functional. Conditions: Canis lupus familiaris, Stomach, po. The gist of the method:
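Heidenhain pouch mongrel dogs under histamine-stimulated acid secretion, oral dosing 2-8 mg/kg. Reduction in acid output taken relative to the untreated control value in the same dog. ED50 by linear regression, with 95% confidence limits.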

The nature of data set [5]: pKa value of the compound. Type of data set: physicochemical.
The species named for another data set is Oryctolagus cuniculus. Nature of the data set: The percent of compound protonated at pH 7.4. It is filed as functional.
Data set [6] in a line: Compound was evaluated for the ability to inhibit H+/K+ -ATPase formation in rabbit gastric glands. It is filed as functional, tissue-based, Oryctolagus cuniculus, Stomach. The gist of the method: as §1
The species entered for a further data set is Sus scrofa. Nature of the data set: The percent of compound protonated at pH 7.4 in purified H+/K+ -ATPase from hog stomach.

As usually defined, the ED50 is the dose at which the effect has come halfway, by size or by number of responders. Low readings indicate greater potency, high ones weaker potency. One may read the pKa as the negative logarithm of the acid dissociation constant. Take `Cc1nc2c(/C=C/c3ccccc3)cccn2c1C`: the IC50 in data set [1] is listed as 0.99 uM l-1; in data set [2], 1.68 uM l-1. Also, the 50% effective dose (ED50) in data set [3] stood at 0.7 mg/kg; in data set [4], 4.8 mg/kg. Moreover, in data set [5], the pKa amounted to 7.2. In the data set filed under Oryctolagus cuniculus, the Protonated worked out at 38.7%.
For `Cc1nc2c(OCc3ccccc3)cccn2c1N`, the IC50 in data set [6] is on record as 0.31 uM l-1; in data set [2], 0.89 uM l-1. The Protonated in the data set filed under Sus scrofa is 20.4%. Also, the pKa in data set [5] was determined as 6.81.
Regarding `Cc1ccn2c(CC#N)c(C)nc2c1OCc1ccccc1`, the IC50 worked out at 0.4 uM l-1 in data set [6] and 13.7 uM l-1 in data set [2]. Besides, in the data set listed under Sus scrofa, the Protonated is 1.83%. Besides, in data set [5], the pKa amounted to 5.67.
As to `Cc1nc2c3c(ccn2c1CC#N)CCC(c1ccccc1)O3` (racemic), the IC50 amounted to 0.064 uM l-1 in data set [6] and 0.092 uM l-1 in data set [2]. Besides, the Protonated in the data set listed under Sus scrofa came out at 3.83%. In addition, in data set [5], the pKa was 6.
Regarding `Cc1nc2c(/C=C/Cc3ccccc3)cccn2c1CC#N`, the IC50 in data set [6] was found to be 3.8 uM l-1; in data set [2] it was 14 uM l-1. In the data set listed under Sus scrofa, the Protonated came to 1.96%. The compound further yielded a pKa in data set [5] of 5.7.
In the case of `Cc1nc2c(/C=C/Cc3ccccc3)cccn2c1N`, the figures for the IC50 in data set [6] and in data set [2] were 14.1 uM l-1 and 8.6 uM l-1, respectively. Also, the Protonated in the data set filed under Sus scrofa was 18.3%. The pKa in data set [5] is 6.75.
Take `Cc1nc2c(CCc3ccccc3)cccn2c1CC#N`: the figures for the IC50 in data set [6] and in data set [2] were 0.13 uM l-1 and 2 uM l-1, respectively. In the data set listed under Sus scrofa, this compound had a Protonated of 3.83%. Also, the ED50 in data set [3] was 0.1 mg/kg; in data set [4], > 4.4 mg/kg. The compound also gave a pKa in data set [5] of 6.
Take `Cc1nc2c(OCc3ccccc3)nccn2c1N`: the results for the IC50 in data set [6] and in data set [2] were 8.08 uM l-1 and 178 uM l-1, respectively. Besides, in the data set listed under Sus scrofa, the Protonated turned out to be 0.158%. The same compound returned a pKa in data set [5] of 4.6.
`Cc1nc2c(/C=C\c3ccccc3)cccn2c1C`: the IC50 in data set [1] came out at 17.5 uM l-1; in data set [2], 28.4 uM l-1. In data set [5], this compound yielded a pKa of 7.2. In the data set listed under Oryctolagus cuniculus, this compound returned a Protonated of 38.7%.
`Cc1nc2c(C/C=C/c3ccccc3)cccn2c1CC#N`: the values for the IC50 in data set [6] and in data set [2] were 442 uM l-1 and 206 uM l-1, respectively. Moreover, the Protonated in the data set filed under Sus scrofa stood at 3.83%. This compound returned a pKa in data set [5] of 6.
As to `Cc1nc2c(CCc3ccccc3)cccn2c1N`, the figures for the IC50 in data set [6] and in data set [2] were 1.46 uM l-1 and 2.1 uM l-1, respectively. In the data set filed under Sus scrofa, this compound returned a Protonated of 44.3%. This compound yielded a pKa in data set [5] of 7.3.
`Cc1nc2c(OCc3ccccc3)cccn2c1CC#N` showed a pKa in data set [5] of 5.5.

Source of the values: ChEMBL document CHEMBL1125872, “Antiulcer agents. 5. Inhibition of gastric H+/K(+)-ATPase by substituted imidazo[1,2-a]pyridines and related analogues and its implication in modeling the high affinity potassium ion binding site of the gastric proton pump enzyme” (J Med Chem, 1991).
